Variants at the floor of the assay were thinned out.
B1: tRNA (parent)
chain: GUUCCGUUGGCGUAAUGGUAACGCGUCUCCCUCCUAAGGAGAAGACUGCGGGUUCGAGUCCCGUACGGAACG

Variants of: B1
Assay: yeast fitness relative to wild type (ratio to wild type); higher = fitter; tRNA-Arg(CCU), competitive growth, 37 C, YPD
Procedure, shortened: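 Variants of the tRNA-Arg(CCU) gene were chemically synthesised with a 3% per-site mutation rate across 69 sites and placed at the native genomic locus in Saccharomyces cerevisiae. Six parallel replicates of the pooled strains were competed in YPD at 37°C for 24 hours, and gene amplicons from the start and end populations were read by 100-nucleotide paired-end sequencing. Darwinian fitness relative to wild type was derived from changes in genotype frequencies. Genotypes required ≥ 100 starting reads, and estimates < 0.5 were set to 0.5.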

| Variant | yeast fitness |
| --- | --- |
| GUUCCGUUGGUGUAAUGGUAACGCGUCUCCCUCCUAAGGAGAAGACUGCGGGUUCGAGUCCAGUACGGAACG | 0.743 |
| GUUCCGUUGGUGUAAUGGUAACGCGUCUCCCUCCUAAGGAGAAGACUGCGGGUUCGAGUCCGGUACGGAACG | 0.912 |
| GUUCCGUUGGUGUAAUGGUAACGCGUCUCCCUCCUAAGGAGAAGACUGCGGGUUCGAGUCCUGUACGGAACG | 0.943 |
| GUUCCGUUGGUAUAAUGGUAACGCGUCUCCCUCCUAAGGAGAAGACUGCGGGUUCGAGUCUCGUACGGAACG | 0.511 |
| GUUCCGUUGGUGUAAUGAUAACGCGUCUCCUUCCUAAGGUGAAGACGGCGGGUUCGAGUCCCGUACGGAACG | ≤ 0.5 |
| GUUCCGUUGGUGUAAUGGUAACGCGUCUCCCUCCUAAGGAGAAGACUGCGGGUUCGAGUGCCGUACAGAACG | 0.549 |
| GUUCCGUUGGUGUAAUGGUAACGCGUCUCCCUCCUAAGGAGAAGACUGCGGGUUCGAGUCCGGUACGGUACG | 0.578 |
| GUUCCGUUGGUGUAAUGGUAACGCGUCUCCCUCUUAAGGAGAGGACUGCGGGUUCGAGUCCCGUACGGAACG | ≤ 0.5 |
| GUUCCGUUGGUAUAAUGGUAACGCGUCUCCCUCCUAAGGAGAACAUUGCGGGUUCGAGACCCGUACGGAACG | ≤ 0.5 |
| GUUCCGUUGGUGUAAUGGUAACGCGUCUCCCUCGUAAGGAGAAGACGGCGGGUUCGAGUCCCGUACGGAACG | ≤ 0.5 |
| GUUCCGUUGGUGUAAUAGUAACGCGUCUCCCUCCUAAGGAGAAGACUGCGGGUUCGGGUCCCGUACGGAACG | ≤ 0.5 |
| GUUCCGUUGGUGUAAUGGUAACGCGUCUCCCUCCUAAGGAGAAGACUGCGGGUUGGAGUCCCGUACAGAACG | ≤ 0.5 |
| GUUCCGUUGGUGUAAUGCUAACGCGUCUCCCUCCUAAGGAGAAGACUGCGGGUUCGAGUCCCGUACGGAACG | 0.728 |
| GUUCCGUUGGUGUAAUUGUAACGCGUCUCCCUCCUAAGGUGUAGACUGGGAGUUCGAGUCCCGUAAGCAACG | ≤ 0.5 |
| GUUCCGUUGGUGUAAUAGUAACGCGUCUCCCUCCUAAGGAGAAGACUGUGGGUUCGAGUCCCGUACGGAACG | 0.596 |
| GUUCCGUUGGUGUAAUGAUAACGCGUCUCCCUCCUAAGGUGAAGACUGCGGGUUCGAGUCCCGUACGGAACG | ≤ 0.5 |
| GUUCCGUUGGUGUAAUGGUAACGCGUCUCCCUCCUAAGGAGAAGACUGCGGGUUGGAGUCCCGUAUGGAACG | ≤ 0.5 |
| GUUCCGUUGGUGUAAUGGUAACGCGUCUCCCUCCUAAGGAGAAGACUGUGGGUUCCAGUCCUGUACGGAACG | ≤ 0.5 |
| GUUCCGUUGGUGUAAUGGUAACGCGUCUCCCUCCUAAGGAGAAGACUGCGGGUUCGAGUCCUGUACGGCACG | 0.842 |

| Variant | yeast fitness |
| --- | --- |
| GUUCCGUUGGUGUAAUCGUAACGCGUCUCCCUCCUAAGGAGAAGACUGCGGGUUCGAGUCCCGUACGGAACG | 0.768 |
| GUUCCGUUGGUAUAAUGGUAACGCGUCUCCCUCCUAAGGAGAAGACUGCGGGUUCGAGUCCCGUAUGGAACG | 0.587 |
| GUUCCGUUGGUGUAAUGGUAACGCGUCUCCCUCCUAAGGAGAAGACUGCGGGUUCGAGUCCGGUAAGGAACG | ≤ 0.5 |
| GUUCCGUUGGUGUAAUGGUAACGCGUCUCCCUCCUAAGGAGAAGACUGCGGGUUCGAGUCUCGUACGGAACG | 0.827 |
| GUUCCGUUGGUGUAAUGGUAACGCGUCUCCCUCCUAAGGAGAAGACUGUGGGUUCGAGUCCCGUCCGGAACG | 0.727 |
| GUUCCGUUGGUGUAAUGGUAACGCGUCUCCCUCCUAAGGAGAAGACUGUGGGUUCGAGUCACGUACGGAACG | 0.555 |
| GUUCCGUUGGUGUAAUGAUAACCCGUCUCCCUCUUAAGGAGAAGACUGCGGGUUCGAGUCCCGUACGGAACG | ≤ 0.5 |
| GUUCCGUUGGUGUAAUGGUAACGCGUCUCCCUCCUAAGGAGAAGAUUGCGGGUUCGAGUCCCGUACGGAGCG | 0.786 |
| GUUCCGUUGGUAUACUGGUAACGCGUCUCCAUCCUAAGGAGAAGACUGCGAGUUCGAGUCCCGUACGGAACG | ≤ 0.5 |
| GUUCCGUUGGUAUACUGGUAACGCGUCUCCAUCCUAAGGAGAAGACUGCGAGUUCGAGUCCCGUAUGGAACG | 0.594 |
| GUUCCGUUGGUGUAAUGGUAACGCAUCUCCCUCCUAAGGAGAGGACUGCGCGUUGGAGUCCCGUACGGAACG | 0.695 |
| GUUCCGUUGGUGUAAUGGUAACGCGUCUCCCUCCUAAGGAGAAGAAUGCGGGUUCGAGUCCCGUUCGGAACG | 0.682 |
| GUUCCGUUGGUGUAAUGGUAACGCGUCUCCCUCCUAAGGAGAAGAUUGCGGCUUCGAGCCCCGUAUGGAACG | ≤ 0.5 |
| GUUCCGUUGGUGUAAUGGUAACGCGUCUCCCUCCUAAGGAGAAGACUGCGGGUUCGAGUCCCGUAUGGAACG | 0.931 |
| GUUCCGUUGGUGUAAUGGUAACGCAUCUCCCUCCUAAGGAGAAGACUGCGGGUUCGCGUUCCGUACCGAACG | ≤ 0.5 |
| GUUCCGUUGGUGUAAUGGUAACGCGUCUCCCUCCUAAGGAGAAGACUGCGGGUUCGAGUCGCGUCCGGAACG | 0.609 |
| GUUCCGUUGGUGUAAUGGUAACGCGUCUCCCUCCUAAGGAGAAGACUGGGGGUUCGCGUCCCGUACUGAACG | ≤ 0.5 |
| GUUCCGUUGGUGUAAUGGUAACGCGUCUCCCUCCUAAGGAGAAGAAUGCGGGUUCGAGUCCCGUACGGAACG | 1.03 |

— the RNAGym collection of RNA variant scans (doi:10.1126/science.aae0568)
